How the values were obtained:
Settings in all cases: stereoisomer not certain
Or1m1 (Mus musculus) = biological target: T1, Or1m1 (Mus musculus) (UniProt Q8VFM9)
T1 sequence (whole entry): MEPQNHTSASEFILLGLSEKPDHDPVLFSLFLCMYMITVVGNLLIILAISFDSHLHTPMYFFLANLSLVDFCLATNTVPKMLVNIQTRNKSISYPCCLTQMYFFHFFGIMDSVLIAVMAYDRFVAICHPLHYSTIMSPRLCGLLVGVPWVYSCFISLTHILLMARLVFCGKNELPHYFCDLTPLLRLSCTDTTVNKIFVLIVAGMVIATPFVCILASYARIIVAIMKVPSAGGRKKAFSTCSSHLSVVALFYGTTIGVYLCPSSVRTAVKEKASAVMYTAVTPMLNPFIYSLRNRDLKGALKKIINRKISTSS
Outline: (§1)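 Assay methods differ from source to source, frequently being transient luciferase assays in mammalian cell lines. For each receptor–molecule pair, the label responsive (active) applies when the original authors judged the measured signal statistically different from baseline, and non-responsive (inactive) applies otherwise.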

Or5ar1 (Mus musculus) = biological target: T2, Or5ar1 (Mus musculus) (UniProt Q8VGS3)
T2 sequence (whole entry): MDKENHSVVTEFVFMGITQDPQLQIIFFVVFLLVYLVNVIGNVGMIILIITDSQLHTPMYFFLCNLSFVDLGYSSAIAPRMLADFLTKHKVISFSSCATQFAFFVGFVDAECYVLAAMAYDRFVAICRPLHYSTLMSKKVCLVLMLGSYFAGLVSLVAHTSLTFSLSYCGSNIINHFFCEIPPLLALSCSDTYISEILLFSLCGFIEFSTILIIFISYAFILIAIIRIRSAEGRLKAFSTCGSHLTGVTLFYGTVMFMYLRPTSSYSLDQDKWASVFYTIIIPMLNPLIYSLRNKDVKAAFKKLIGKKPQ
Outline: as §1

UniProt A2ATE5 = biological target: T3, UniProt A2ATE5
T3 sequence (whole entry): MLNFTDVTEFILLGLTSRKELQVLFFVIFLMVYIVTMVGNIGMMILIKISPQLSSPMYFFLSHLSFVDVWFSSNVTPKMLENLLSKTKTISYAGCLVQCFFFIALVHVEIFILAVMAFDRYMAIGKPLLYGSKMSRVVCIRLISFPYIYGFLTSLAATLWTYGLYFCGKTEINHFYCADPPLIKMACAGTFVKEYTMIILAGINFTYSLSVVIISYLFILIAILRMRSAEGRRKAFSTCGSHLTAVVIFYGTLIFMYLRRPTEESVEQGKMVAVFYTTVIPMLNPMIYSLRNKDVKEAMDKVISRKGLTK
Outline: as §1

UniProt A2AVB0 = biological target: T4, UniProt A2AVB0
T4 sequence (whole entry): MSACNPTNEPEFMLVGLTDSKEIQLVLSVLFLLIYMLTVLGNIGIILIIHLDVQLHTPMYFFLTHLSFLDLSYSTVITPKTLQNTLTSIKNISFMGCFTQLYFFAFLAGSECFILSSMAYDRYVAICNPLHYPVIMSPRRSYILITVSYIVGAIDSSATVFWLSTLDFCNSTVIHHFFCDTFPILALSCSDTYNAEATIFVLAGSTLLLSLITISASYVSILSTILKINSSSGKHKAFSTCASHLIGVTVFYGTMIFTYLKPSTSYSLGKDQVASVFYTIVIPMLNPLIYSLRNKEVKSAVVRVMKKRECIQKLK
Outline: as §1

UniProt E9PVX1 = biological target: T5, UniProt E9PVX1
T5 sequence (whole entry): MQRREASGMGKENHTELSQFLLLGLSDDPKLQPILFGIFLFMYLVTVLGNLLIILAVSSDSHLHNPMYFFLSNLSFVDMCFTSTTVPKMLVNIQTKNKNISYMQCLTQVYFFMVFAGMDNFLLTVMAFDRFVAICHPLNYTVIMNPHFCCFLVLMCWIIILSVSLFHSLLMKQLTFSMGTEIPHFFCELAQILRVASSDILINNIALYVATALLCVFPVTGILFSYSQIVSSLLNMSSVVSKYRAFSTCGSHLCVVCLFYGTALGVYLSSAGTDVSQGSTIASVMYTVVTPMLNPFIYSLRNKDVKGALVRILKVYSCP
Outline: as §1

UniProt E9PZ66 = biological target: T6, UniProt E9PZ66
T6 sequence (whole entry): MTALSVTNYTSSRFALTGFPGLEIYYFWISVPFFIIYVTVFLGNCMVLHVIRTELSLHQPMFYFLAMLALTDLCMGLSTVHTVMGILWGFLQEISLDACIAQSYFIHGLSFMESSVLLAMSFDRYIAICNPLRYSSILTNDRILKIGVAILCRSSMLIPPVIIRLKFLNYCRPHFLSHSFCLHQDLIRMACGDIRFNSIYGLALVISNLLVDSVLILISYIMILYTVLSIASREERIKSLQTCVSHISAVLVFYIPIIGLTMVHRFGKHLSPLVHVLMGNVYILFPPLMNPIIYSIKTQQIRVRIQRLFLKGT
Outline: as §1

UniProt E9Q4X7 = biological target: T7, UniProt E9Q4X7
T7 sequence (whole entry): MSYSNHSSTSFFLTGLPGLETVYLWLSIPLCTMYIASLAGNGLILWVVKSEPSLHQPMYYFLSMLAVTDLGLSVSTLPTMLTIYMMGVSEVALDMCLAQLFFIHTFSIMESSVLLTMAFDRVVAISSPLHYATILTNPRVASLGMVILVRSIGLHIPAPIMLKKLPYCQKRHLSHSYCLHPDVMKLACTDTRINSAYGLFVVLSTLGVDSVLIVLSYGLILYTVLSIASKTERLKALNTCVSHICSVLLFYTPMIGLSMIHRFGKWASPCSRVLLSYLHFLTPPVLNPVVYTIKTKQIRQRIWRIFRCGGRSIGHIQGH
Outline: as §1

UniProt E9Q546 = biological target: T8, UniProt E9Q546
T8 sequence (whole entry): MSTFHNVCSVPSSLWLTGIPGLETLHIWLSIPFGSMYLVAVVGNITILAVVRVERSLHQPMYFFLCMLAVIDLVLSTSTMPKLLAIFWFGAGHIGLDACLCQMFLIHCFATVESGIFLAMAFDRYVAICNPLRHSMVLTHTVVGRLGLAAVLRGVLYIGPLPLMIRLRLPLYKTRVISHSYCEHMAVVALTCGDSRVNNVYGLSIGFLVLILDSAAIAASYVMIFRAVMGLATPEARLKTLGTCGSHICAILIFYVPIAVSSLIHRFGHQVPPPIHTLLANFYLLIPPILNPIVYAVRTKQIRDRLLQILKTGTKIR
Outline: as §1

UniProt E9Q6Z7 = biological target: T9, UniProt E9Q6Z7
T9 sequence (whole entry): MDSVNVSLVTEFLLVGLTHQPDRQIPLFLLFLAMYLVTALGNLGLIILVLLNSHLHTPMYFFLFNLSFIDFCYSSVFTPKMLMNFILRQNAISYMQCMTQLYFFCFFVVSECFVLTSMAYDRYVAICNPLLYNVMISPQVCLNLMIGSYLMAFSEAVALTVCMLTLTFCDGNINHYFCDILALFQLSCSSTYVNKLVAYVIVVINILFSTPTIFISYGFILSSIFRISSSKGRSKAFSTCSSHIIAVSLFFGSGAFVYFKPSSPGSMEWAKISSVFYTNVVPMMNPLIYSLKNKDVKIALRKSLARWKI
Outline: as §1

UniProt L7MU75 = biological target: T10, UniProt L7MU75
T10 sequence (whole entry): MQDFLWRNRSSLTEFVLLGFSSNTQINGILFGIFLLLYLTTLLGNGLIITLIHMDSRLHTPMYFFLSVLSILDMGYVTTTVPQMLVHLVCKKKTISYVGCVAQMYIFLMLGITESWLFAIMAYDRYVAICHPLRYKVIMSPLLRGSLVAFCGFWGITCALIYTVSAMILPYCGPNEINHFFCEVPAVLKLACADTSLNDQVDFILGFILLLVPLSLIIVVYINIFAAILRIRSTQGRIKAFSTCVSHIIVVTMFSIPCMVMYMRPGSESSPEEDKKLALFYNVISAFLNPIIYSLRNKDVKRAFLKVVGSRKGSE
Outline: as §1

Or2c1 (Mus musculus) = biological target: T11, Or2c1 (Mus musculus) (UniProt P23275)
T11 sequence (whole entry): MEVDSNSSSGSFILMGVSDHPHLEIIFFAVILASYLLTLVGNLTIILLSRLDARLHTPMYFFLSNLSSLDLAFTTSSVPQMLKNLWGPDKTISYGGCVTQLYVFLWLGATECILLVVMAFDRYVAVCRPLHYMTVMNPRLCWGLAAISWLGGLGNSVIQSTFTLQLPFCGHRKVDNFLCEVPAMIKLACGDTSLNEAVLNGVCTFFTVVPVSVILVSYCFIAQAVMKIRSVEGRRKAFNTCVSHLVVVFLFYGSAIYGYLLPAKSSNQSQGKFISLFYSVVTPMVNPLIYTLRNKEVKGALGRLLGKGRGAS
Outline: as §1

Or5p80 (Mus musculus) = biological target: T12, Or5p80 (Mus musculus) (UniProt Q8VG42)
T12 sequence (whole entry): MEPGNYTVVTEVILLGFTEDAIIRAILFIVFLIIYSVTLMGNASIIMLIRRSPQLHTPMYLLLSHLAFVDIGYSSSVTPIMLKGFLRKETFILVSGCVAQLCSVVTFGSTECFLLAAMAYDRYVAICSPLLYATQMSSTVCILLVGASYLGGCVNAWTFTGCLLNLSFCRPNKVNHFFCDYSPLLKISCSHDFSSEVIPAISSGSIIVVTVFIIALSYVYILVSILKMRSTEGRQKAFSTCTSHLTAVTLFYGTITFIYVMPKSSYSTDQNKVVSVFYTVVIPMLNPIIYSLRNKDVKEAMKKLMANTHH
Outline: as §1

Or7a40 (Mus musculus) = biological target: T13, Or7a40 (Mus musculus) (UniProt Q9JHB2)
T13 sequence (whole entry): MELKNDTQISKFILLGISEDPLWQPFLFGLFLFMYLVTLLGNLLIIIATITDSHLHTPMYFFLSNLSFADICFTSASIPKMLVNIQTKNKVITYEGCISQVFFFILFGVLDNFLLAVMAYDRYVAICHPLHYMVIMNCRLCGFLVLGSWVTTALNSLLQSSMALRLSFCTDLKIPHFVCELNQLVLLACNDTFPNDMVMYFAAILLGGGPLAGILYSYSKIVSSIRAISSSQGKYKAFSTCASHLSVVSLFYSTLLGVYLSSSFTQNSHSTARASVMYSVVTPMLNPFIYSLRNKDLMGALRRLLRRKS
Outline: as §1

UniProt A2AVB5 = biological target: T14, UniProt A2AVB5
T14 sequence (whole entry): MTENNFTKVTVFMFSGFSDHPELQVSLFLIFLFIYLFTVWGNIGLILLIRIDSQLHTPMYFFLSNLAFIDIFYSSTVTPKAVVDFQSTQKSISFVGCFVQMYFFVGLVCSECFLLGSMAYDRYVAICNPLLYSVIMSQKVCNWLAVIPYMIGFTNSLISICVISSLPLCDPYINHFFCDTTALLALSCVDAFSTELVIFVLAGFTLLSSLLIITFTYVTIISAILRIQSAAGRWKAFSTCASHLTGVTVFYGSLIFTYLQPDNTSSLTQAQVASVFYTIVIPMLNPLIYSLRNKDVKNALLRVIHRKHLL
Outline: as §1

UniProt B2RVX8 = biological target: T15, UniProt B2RVX8
T15 sequence (whole entry): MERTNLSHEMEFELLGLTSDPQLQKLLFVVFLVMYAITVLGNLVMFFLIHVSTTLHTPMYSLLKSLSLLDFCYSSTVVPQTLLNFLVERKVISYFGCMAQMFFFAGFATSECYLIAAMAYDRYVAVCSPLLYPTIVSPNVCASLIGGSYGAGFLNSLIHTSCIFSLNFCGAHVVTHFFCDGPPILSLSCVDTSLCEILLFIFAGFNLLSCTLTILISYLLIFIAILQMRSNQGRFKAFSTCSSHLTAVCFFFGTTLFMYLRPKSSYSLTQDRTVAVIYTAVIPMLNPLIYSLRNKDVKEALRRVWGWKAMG
Outline: as §1

UniProt K7N609 = biological target: T16, UniProt K7N609
T16 sequence (whole entry): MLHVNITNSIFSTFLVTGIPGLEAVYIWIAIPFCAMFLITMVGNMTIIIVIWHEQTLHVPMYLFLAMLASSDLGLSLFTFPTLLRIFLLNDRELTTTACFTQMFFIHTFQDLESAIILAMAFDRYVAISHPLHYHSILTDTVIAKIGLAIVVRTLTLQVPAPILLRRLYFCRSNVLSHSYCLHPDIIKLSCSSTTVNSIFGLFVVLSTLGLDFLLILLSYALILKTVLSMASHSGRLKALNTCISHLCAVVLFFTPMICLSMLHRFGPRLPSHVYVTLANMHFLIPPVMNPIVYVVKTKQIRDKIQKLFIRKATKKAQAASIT
Outline: as §1

Compound | odorant receptor agonist call (Or1m1 (Mus musculus)) | odorant receptor agonist call (Or5ar1 (Mus musculus)) | odorant receptor agonist call (UniProt A2ATE5) | odorant receptor agonist call (UniProt A2AVB0) | odorant receptor agonist call (UniProt E9PVX1) | odorant receptor agonist call (UniProt E9PZ66) | odorant receptor agonist call (UniProt E9Q4X7) | odorant receptor agonist call (UniProt E9Q546) | odorant receptor agonist call (UniProt E9Q6Z7) | odorant receptor agonist call (UniProt L7MU75) | odorant receptor agonist call (Or2c1 (Mus musculus)) | odorant receptor agonist call (Or5p80 (Mus musculus)) | odorant receptor agonist call (Or7a40 (Mus musculus)) | odorant receptor agonist call (UniProt A2AVB5) | odorant receptor agonist call (UniProt B2RVX8) | odorant receptor agonist call (UniProt K7N609)
O=Cc1ccc2c(c1)OCO2 | inactive | inactive | inactive | inactive | inactive | inactive | inactive | inactive | inactive | – | – | – | – | – | – | –
OCc1ccc2c(c1)OCO2 | inactive | inactive | inactive | inactive | inactive | inactive | inactive | inactive | inactive | inactive | – | – | – | – | – | –
CCCCC(Br)C(=O)O (configuration not stated) | inactive | inactive | inactive | inactive | inactive | inactive | inactive | inactive | inactive | inactive | – | – | – | – | – | –
C=CCc1ccccc1 | – | inactive | – | – | – | – | – | inactive | – | – | active | inactive | inactive | inactive | inactive | inactive
C=C(C)C1CC=C(C=O)CC1 (configuration not stated) | inactive | inactive | inactive | inactive | inactive | inactive | inactive | inactive | inactive | inactive | – | – | – | – | – | –

Reference: the M2OR odorant receptor database
